# ABCB1 block = ABCB1 efflux pump inhibitors, primary screen, cell-based, multiplex, flow cytometry, ABCG2 counter-screen. inhibition, % at 6.6 µM. 190,000 compounds, 0.067% hits. AID 1326, 2008. CCRF-Adr cells, JC-1 efflux; in the data active means inhibition above about 40%;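 further: higher value means more JC-1 retained so stronger ABCB1 efflux block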
# Target sequence (P08183 whole entry, looked up): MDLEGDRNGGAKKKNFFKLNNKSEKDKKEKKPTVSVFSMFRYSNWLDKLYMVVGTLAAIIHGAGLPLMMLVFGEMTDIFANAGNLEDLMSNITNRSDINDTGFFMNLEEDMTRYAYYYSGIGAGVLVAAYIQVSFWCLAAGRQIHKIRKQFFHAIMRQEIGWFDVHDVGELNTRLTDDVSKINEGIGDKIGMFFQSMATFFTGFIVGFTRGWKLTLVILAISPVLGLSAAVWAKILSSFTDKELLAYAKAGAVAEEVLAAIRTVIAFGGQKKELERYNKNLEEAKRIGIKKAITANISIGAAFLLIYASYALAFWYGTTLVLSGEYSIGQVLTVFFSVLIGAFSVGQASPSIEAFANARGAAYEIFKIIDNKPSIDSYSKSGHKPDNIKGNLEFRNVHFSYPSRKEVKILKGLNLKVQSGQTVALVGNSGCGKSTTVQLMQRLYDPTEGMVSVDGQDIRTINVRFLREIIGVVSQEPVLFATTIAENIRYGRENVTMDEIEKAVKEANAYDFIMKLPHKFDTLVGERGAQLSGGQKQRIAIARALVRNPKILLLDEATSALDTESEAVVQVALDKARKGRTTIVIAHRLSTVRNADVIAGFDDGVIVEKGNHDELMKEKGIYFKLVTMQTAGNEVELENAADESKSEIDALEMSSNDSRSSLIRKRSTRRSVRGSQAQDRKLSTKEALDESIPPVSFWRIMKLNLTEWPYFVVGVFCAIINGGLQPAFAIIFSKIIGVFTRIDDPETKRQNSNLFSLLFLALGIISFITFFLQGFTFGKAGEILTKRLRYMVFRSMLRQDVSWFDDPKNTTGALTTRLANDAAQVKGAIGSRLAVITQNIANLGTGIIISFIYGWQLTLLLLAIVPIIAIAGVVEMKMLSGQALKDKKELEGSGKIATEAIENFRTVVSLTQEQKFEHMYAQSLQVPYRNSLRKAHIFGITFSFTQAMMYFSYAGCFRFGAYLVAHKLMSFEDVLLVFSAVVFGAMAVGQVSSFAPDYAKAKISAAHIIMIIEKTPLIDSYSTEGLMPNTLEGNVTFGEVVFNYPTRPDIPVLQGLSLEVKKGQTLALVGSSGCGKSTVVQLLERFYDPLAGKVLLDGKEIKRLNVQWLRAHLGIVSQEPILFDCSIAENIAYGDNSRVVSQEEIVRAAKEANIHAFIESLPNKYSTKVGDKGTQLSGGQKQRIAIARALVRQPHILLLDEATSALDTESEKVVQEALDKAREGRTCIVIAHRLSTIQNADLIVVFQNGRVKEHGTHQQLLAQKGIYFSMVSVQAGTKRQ
# RAM inhibit = inhibitors of the yeast RAM network, primary screen, dse1pr::URA3 reporter, 5-FOA selection; S. cerevisiae dse1pr::URA3 reporter, 5-FOA growth OD615, 2 d; analog-sensitive cbk1-as2 kinase mutant strain; inhibition, % at 50 µM; 190,000 compounds, 1.8% hits; AID 868, 2007;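 active means inhibition above a set limit, 3 SD over mean compound inhibition, cut at about 8.4% in these data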;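 further: inhibition rescues growth on 5-FOA so higher OD means more RAM inhibition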
# WT yeast gro inh = growth inhibition of WT strain, primary screen, mitochondrial fusion inhibitor project, WT and mutant strains, chemical genetic. AID 1362, 2008. 190,000 compounds, 2.1% hits. mitochondrial fusion phenotypic screen. inhibition, % at 10 µM; in the data active means inhibition above about 58%; tested in S. cerevisiae
# L major viab = Leishmania major promastigote growth inhibition, primary screen; inhibition, % at 10 µM; 200,000 compounds, 9% hits; Leishmania major promastigotes, resazurin fluorescence viability; in the data active means inhibition above about 50%;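 further: promastigotes grown with compound for 44 hours at 28 °C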
# ABCG2 block = ABCG2 efflux pump inhibitors, primary screen, multiplex with ABCB1, IgMXP3 cells, flow cytometry. Broad substrate specificity ATP-binding cassette transporter ABCG2 (Homo sapiens), Q9UNQ0. JC-1 efflux. inhibition, % at 6.6 µM. 190,000 compounds, 0.1% hits;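 active means inhibition above 80%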
#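 System: two drug-resistant human cell lines, ABCG2 and ABCB1; controls: nicardipine high and DMSO low controls; times: 10 min exposure at 25 °C with rotation, no wash; detection: flow cytometry of retained JC-1 fluorescence; read-out basis: percent efflux inhibition, scaled nicardipine 100% to DMSO 0%; doses: one concentration, 6.6 µM final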
# RAM 5-FOA = 5-FOA growth of efflux-deficient control yeast, dose response, counter-screen for RAM network inhibitor project, S. cerevisiae, OD615 | shares compounds with RAM inhibit | S. cerevisiae efflux-deficient reporter strain, 5-FOA growth OD615, 2 days | max inhibition, % | 1,200 tested, under 10 active | AID 1305, 2008; call rule not given here
# Hits are given with their value; . = inactive; / = no result given. In the library only some 12% were active in any assay of this set; here they are far more common.
SMILES,ABCB1 block,RAM inhibit,WT yeast gro inh,L major viab,ABCG2 block,RAM 5-FOA
Cc1ccccc1Oc1ccc(-c2nc(N)nc(N)n2)cc1,.,12.3,.,.,.,.
Cc1nn(C)c(C)c1Nc1ccc(N2C(=O)C3CC=CCC3C2=O)cc1[N+](=O)[O-] (stereo not drawn),.,.,.,.,.,/
CCOC(=O)C1(CC2CCCCO2)CCN(S(=O)(=O)c2cc(C)cs2)CC1 (stereo not drawn),.,.,.,.,.,/
COc1ccc2cc(CN(CC3COCCO3)S(=O)(=O)c3ccc(Cl)cc3)c(=O)[nH]c2c1 (stereo not drawn),.,.,.,.,.,/
Cc1ccc(CN2CCSc3ccc(C(=O)NCc4ccco4)cc32)cc1,.,14,.,.,.,.
CC1=C(C(=O)OCc2ccccc2)C(c2cccs2)NC(=O)N1CCCC(=O)O (stereo not drawn),.,.,.,.,.,/
COc1ccc(OC)c(-c2cc(C(=O)N3CCc4ccccc4C3)no2)c1,.,12,62,.,.,.
COc1ccc(S(=O)(=O)N(C)C)cc1NC(=O)Cc1cccs1,.,.,.,.,.,/
CCOC(=O)C1(Cc2cccc(OC)c2)CCN(Cc2ccccc2OC)CC1,.,.,.,.,.,/
CC1C(C#N)=C(N)OC2=C1C(=O)CC(c1ccccc1)C2 (stereo not drawn),.,.,.,.,.,/
O=C(Nc1ccccc1)NC1(C(=O)NCc2cccs2)CCCCC1,.,.,.,.,.,/
CN(C)S(=O)(=O)c1ccc2[nH]cc(/C=C/c3nc4ccccc4c(=O)n3-c3ccccc3)c2c1,.,13,.,.,.,.
COc1ccc(NC(=O)C(Sc2ccccc2)c2ccccc2)c(OC)c1 (stereo not drawn),.,.,.,.,.,/
CCOc1ccc(NC(=S)N2CCCN(Cc3cc(C)ccc3C)C2)cc1,.,.,.,.,.,/
Cc1ccc(-c2csc(NC(=O)/C=C/c3ccco3)c2C(=O)O)cc1,.,.,.,.,.,/
O=C(CSc1nc(-c2ccccc2)cs1)Nc1ccccc1[N+](=O)[O-],.,13.0,.,.,.,.
O=C(CSc1nnc(-c2cccs2)n1Cc1ccco1)Nc1ccc2c(c1)OCO2,.,.,.,.,.,/
COc1ccc(/C=N/NS(=O)(=O)c2ccccc2)cc1OS(=O)(=O)c1ccccc1,.,.,.,.,.,/
O=C(c1ccccc1)N(Cc1cccnc1)C1(C(=O)Nc2ccccc2)CCCCC1,.,16,.,.,.,.
O=C(CSc1ccc2c(c1)OCCO2)Nc1cccnc1,.,.,.,.,.,/
O=C(COc1ccccc1)OC(C(=O)c1ccccc1)c1ccccc1 (stereo not drawn),.,12.4,.,.,.,.
COc1ccc(OC)c(-c2csc(NC(=O)CSc3ccccc3)n2)c1,.,11.4,.,77.2,.,.
COc1cccc(-c2cn3nc4c(nc3n2)CCCC4)c1,.,.,.,.,.,/
O=C(CCN1C(=O)c2cccc3cccc(c23)C1=O)N1CCOCC1,.,.,.,.,.,/
O=C(O)Cc1cc(I)c(Oc2ccc(O)c(I)c2)c(I)c1,.,17,.,.,.,.
SMILES,ABCB1 block,RAM inhibit,WT yeast gro inh,L major viab,ABCG2 block,RAM 5-FOA
Cc1ccc(-c2nc3ccccc3c(C(=O)NCc3cccs3)c2C)cc1,.,.,.,.,.,/
CC(CC(=O)NC1CCCC1)c1ccccc1 (stereo not drawn),.,.,.,.,.,/
Cc1cccc(C)c1OC1(c2ccccc2)OC(=O)c2ccccc21 (stereo not drawn),.,12,.,98,.,.
O=c1c2ccccc2c(C=NCCc2ccccc2)c(O)n1Cc1ccccc1,.,13,.,.,.,.
COc1ccc(O[C@H]2C=C[C@@H](c3ccccc3)O[C@@H]2COC(=O)CC/C(C)=N/O[C@@H](C)c2cc(-c3c(C)cc(C)cc3C)no2)cc1,.,21,.,.,.,.
Cc1sc2nc(SCc3ccccc3)n(Cc3ccco3)c(=O)c2c1C,.,13,.,.,.,.
CCOC(=O)N1CCC(NC(=O)C(NC(=O)C2CCC(C)CC2)C(C)CC)CC1 (stereo not drawn),.,.,.,.,.,/
CCC(C)NC(=O)c1ccccc1NC(=O)c1ccc(CSc2ccccc2)cc1 (stereo not drawn),.,20,.,.,.,.
CCOC(=O)c1c(NC(=O)CSc2nnnn2-c2ccc(OC)cc2)sc(C)c1C,.,12.5,.,.,.,.
Cc1ccc(C2=NC3(CCCCC3)N=C2SCC(=O)Nc2ccc3c(c2)OCCO3)cc1,.,.,.,.,.,/
CCOC(=O)C(C)Sc1nc2c(c(-c3cccs3)c1C#N)CCC2 (stereo not drawn),.,12,.,54,.,.
COc1ccc(/C=C(\C#N)C(=O)NCCc2ccccc2)cc1OCc1ccccc1,.,18,.,96,.,.
COC(=O)c1ccc(-c2ncc(-c3cccc4ccccc34)o2)cc1,.,13,.,.,.,.
O=C(CNS(=O)(=O)c1ccc2ccccc2c1)OCc1csc(-c2ccccc2)n1,.,14,.,.,.,.
O=C1C(=C2SCCCS2)CC/C1=C\c1ccc(F)cc1,.,.,.,.,.,/
COc1ccc2c(c1)C(=O)/C(=C/C=C/c1ccccc1)CC2,.,15,.,.,.,.
COc1ccc(N(CC(=O)NCCSCc2ccco2)S(=O)(=O)c2ccc(C)cc2)cc1,.,15,.,.,.,.
O=C(/C=C/c1ccc(Br)cc1)N1CCN(c2cccc(C(F)(F)F)c2)CC1,.,12,.,.,.,.
COC(=O)c1cc2c(ccn2-c2ccc(F)cc2)n1Cc1cccc(OC)c1,/,13,.,98,.,.
O=C(CNS(=O)(=O)c1c(Cl)cccc1Cl)OCc1csc(-c2ccccc2)n1,.,13,.,57,.,.
C/C(CC1CC2=C(CC1(C)C)C(C)(C)CCC2)=N\NC(N)=S (stereo not drawn),.,13,76,101,.,.
COc1ccc(CCNC2CC(=O)N(C)C2=O)cc1OC (stereo not drawn),.,.,.,.,.,/
CC(=O)NCC(=O)OCc1ccc([N+](=O)[O-])cc1,.,.,.,.,.,/
O=C(Nc1ccn(Cc2cccc3ccccc23)n1)c1cccnc1,.,12,.,.,.,.
O=C(NCc1ccccc1)C1=C[C@H](c2ccc(C(F)(F)F)cc2)C[C@H](OCc2ccc(CO)cc2)O1,.,12,.,.,.,.
CCOC(=O)Nc1nc(-c2ccc(Cl)cc2Cl)cs1,.,.,.,.,.,/
CC(C)=Cc1c(O)nc2ccccn2c1=O,.,.,.,.,.,/
